Laboratory results: ChEMBL document CHEMBL3621151, “Orally bioavailable Syk inhibitors with activity in a rat PK/PD model” (Bioorg Med Chem Lett, 2015)
Activity calls are given as the source filed them. The rule behind the calls is not given here.

Columns and labels:
[1] = biological target: T1, Tyrosine-protein kinase SYK (Homo sapiens, UniProt P43405)
[2] = biological target: T1, Tyrosine-protein kinase SYK; test: Inhibition of Syk in anti-igM stimulated human Ramos B cells assessed as phospho-BLNK level preincubated for 30 mins followed by anti-IgM stimulation measured after 15 mins by flow cytometric analysis; type: cell-based
Rattus norvegicus [3] = test: Dose normalized Cmax in Sprague-Dawley rat at 1 mg/kg, iv and 3 mg/kg, po administered as cassette dosing; type: ADME, organism-based; conditions: in vivo
In short: (§1)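 Cassette dosing in Sprague Dawley rats: iv 1 mg/kg in NMP/PEG200 (3:7) and po 3 mg/kg in CMC/water/Tween (0.5:99:0.5). Dose-normalized values are marked as such.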

[4] = biological target: T1, Tyrosine-protein kinase SYK; test: Inhibition of Syk in anti-CD32 stimulated CD14+ human monocytes in presence of 90% human blood assessed as phospho-SLP76 level preincubated for 30 mins followed by anti-CD32 stimulation measured after 5 mins by flow cytometric analysis
[5] = Mean residence time in Sprague-Dawley rat at 1 mg/kg, iv and 3 mg/kg, po administered as cassette dosing; type: ADME, organism-based; conditions: in vivo
In short: as §1

[6] = Oral bioavailability in Sprague-Dawley rat at 3 mg/kg administered as cassette dosing; type: ADME, organism-based; conditions: in vivo
In short: as §1

Liver microsome [7] = test: Drug metabolism in human liver microsomes assessed as pyrazole hydroxylation; type: ADME
[8] = Half life in rat liver microsomes; type: ADME
[9] = Solubility in pH 6.8 solution; type: physicochemical
Rattus norvegicus [10] = test: Dose normalized AUC in Sprague-Dawley rat at 3 mg/kg, po administered as cassette dosing; type: ADME, organism-based; conditions: in vivo
In short: as §1

[11] = Clearance in Sprague-Dawley rat at 1 mg/kg, iv and 3 mg/kg, po administered as cassette dosing; type: ADME, organism-based; conditions: in vivo
In short: as §1

Liver microsome [12] = test: Drug metabolism in rat liver microsomes assessed as pyrazole N-demethylation; type: ADME
Aurora kinase A = biological target: T2, Aurora kinase A (Homo sapiens, UniProt O14965); test: Inhibition of aurora A kinase (unknown origin) by enzymatic assay
T2 sequence (O14965 whole entry): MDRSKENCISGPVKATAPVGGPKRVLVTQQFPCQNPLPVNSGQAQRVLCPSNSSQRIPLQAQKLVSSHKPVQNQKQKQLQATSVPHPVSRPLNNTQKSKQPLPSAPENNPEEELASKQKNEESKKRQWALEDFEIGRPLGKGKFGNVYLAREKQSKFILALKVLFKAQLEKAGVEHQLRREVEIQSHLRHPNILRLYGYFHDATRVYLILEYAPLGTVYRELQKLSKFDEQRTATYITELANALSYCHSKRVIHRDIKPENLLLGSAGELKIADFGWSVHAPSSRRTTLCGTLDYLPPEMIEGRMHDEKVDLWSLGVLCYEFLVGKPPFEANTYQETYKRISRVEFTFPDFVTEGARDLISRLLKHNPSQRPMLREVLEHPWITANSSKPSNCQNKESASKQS

[13] = Protein binding in human; type: ADME, organism-based; conditions: plasma, read-out: PB (converted)
Liver microsome [14] = test: Drug metabolism in human liver microsomes assessed as pyrazole N-demethylation; type: ADME
Liver microsome [15] = test: Drug metabolism in rat liver microsomes assessed as lactam hydroxylation; type: ADME
Liver microsome [16] = test: Drug metabolism in rat liver microsomes assessed as pyrazole hydroxylation; type: ADME
Liver microsome [17] = test: Drug metabolism in human liver microsomes assessed as lactam hydroxylation; type: ADME
[18] = Volume of distribution at steady state in Sprague-Dawley rat at 1 mg/kg, iv and 3 mg/kg, po administered as cassette dosing; type: ADME, organism-based; conditions: in vivo, read-out: Vdss
In short: as §1

Rattus norvegicus [19] = test: In vivo inhibition of Syk in Lewis rat assessed as reduction in antiCD32-antibody-induced SLP76 phosphorylation in peripheral blood monocytes at 3 mg/kg, po measured after 2 hrs relative to vehicle-treated control; type: functional
In short: (§2)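 Lewis rats were given a single oral dose of 3 mg/kg. Blood was sampled at 2, 4, 8 and 24 h for compound levels. Ex vivo, peripheral blood monocytes were stimulated through FcγR with anti-CD32 antibody, and SLP76 phosphorylation was quantified as % pSLP76.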

[20] = Drug uptake in Lewis rat blood at 3 mg/kg, po measured after 24 hrs; type: ADME, organism-based; conditions: read-out: Drug uptake
In short: as §2

[21] = Drug uptake in Lewis rat blood at 3 mg/kg, po measured after 4 hrs; type: ADME, organism-based; conditions: read-out: Drug uptake
In short: as §2

Rattus norvegicus [22] = test: In vivo inhibition of Syk in Lewis rat assessed as reduction in antiCD32-antibody-induced SLP76 phosphorylation in peripheral blood monocytes at 3 mg/kg, po measured after 8 hrs relative to vehicle-treated control; type: functional
In short: as §2

Rattus norvegicus [23] = test: In vivo inhibition of Syk in Lewis rat assessed as reduction in antiCD32-antibody-induced SLP76 phosphorylation in peripheral blood monocytes at 3 mg/kg, po measured after 24 hrs relative to vehicle-treated control; type: functional, organism-based
In short: as §2

Aurora kinase B = Aurora kinase B (Homo sapiens, UniProt Q96GD4); test: Inhibition of aurora B kinase (unknown origin) by cell based assay
Rattus norvegicus [24] = test: In vivo inhibition of Syk in Lewis rat assessed as reduction in antiCD32-antibody-induced SLP76 phosphorylation in peripheral blood monocytes at 3 mg/kg, po measured after 4 hrs relative to vehicle-treated control; type: functional
In short: as §2

Blood = test: Drug level in rat blood at 1 mg/kg, iv; type: ADME, organism-based; conditions: in vivo
In short: (§3)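 Rats received a single iv dose of 1 mg/kg. Compound concentrations were measured in blood, liver and kidney and expressed as ng/g.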

[25] = Drug uptake in Lewis rat blood at 3 mg/kg, po measured after 2 hrs; type: ADME, organism-based; conditions: read-out: Drug uptake
In short: as §2

[26] = biological target: T3, Voltage-gated inwardly rectifying potassium channel KCNH2 (Homo sapiens, UniProt Q12809); test: Inhibition of human ERG by binding assay
[27] = Drug uptake in Lewis rat blood at 3 mg/kg, po measured after 8 hrs; type: ADME, organism-based; conditions: read-out: Drug uptake
In short: as §2

Salmonella typhimurium = test: Toxicity in Salmonella typhimurium by Ames test; type: organism-based; conditions: salmonella enterica subsp. enterica serovar typhimurium
Liver = test: Drug level in rat liver at 1 mg/kg, iv; type: ADME, organism-based; conditions: in vivo
In short: as §3

Kidney = test: Drug level in rat kidney at 1 mg/kg, iv; type: ADME, organism-based; conditions: in vivo
In short: as §3

[28] = Toxicity in micronucleus (unknown origin) by micronucleus test
[29] = biological target: T3, Voltage-gated inwardly rectifying potassium channel KCNH2; test: Inhibition of human ERG by automated patch clamp assay
[30] = Ratio of drug level in kidney to blood in rat at 1 mg/kg, iv; type: ADME, organism-based
In short: (§4)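 Rats received a single 1 mg/kg iv dose. Compound levels were then measured in blood, liver and kidney and expressed as ng/g of matrix. The ratio is tissue level over blood level.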

[31] = Ratio of drug level in liver to blood in rat at 1 mg/kg, iv; type: ADME, organism-based
In short: as §4

[32] = biological target: T3, Voltage-gated inwardly rectifying potassium channel KCNH2; test: Inhibition of human ERG at 30 uM by manual patch clamp assay

T3 sequence (Q12809 whole entry): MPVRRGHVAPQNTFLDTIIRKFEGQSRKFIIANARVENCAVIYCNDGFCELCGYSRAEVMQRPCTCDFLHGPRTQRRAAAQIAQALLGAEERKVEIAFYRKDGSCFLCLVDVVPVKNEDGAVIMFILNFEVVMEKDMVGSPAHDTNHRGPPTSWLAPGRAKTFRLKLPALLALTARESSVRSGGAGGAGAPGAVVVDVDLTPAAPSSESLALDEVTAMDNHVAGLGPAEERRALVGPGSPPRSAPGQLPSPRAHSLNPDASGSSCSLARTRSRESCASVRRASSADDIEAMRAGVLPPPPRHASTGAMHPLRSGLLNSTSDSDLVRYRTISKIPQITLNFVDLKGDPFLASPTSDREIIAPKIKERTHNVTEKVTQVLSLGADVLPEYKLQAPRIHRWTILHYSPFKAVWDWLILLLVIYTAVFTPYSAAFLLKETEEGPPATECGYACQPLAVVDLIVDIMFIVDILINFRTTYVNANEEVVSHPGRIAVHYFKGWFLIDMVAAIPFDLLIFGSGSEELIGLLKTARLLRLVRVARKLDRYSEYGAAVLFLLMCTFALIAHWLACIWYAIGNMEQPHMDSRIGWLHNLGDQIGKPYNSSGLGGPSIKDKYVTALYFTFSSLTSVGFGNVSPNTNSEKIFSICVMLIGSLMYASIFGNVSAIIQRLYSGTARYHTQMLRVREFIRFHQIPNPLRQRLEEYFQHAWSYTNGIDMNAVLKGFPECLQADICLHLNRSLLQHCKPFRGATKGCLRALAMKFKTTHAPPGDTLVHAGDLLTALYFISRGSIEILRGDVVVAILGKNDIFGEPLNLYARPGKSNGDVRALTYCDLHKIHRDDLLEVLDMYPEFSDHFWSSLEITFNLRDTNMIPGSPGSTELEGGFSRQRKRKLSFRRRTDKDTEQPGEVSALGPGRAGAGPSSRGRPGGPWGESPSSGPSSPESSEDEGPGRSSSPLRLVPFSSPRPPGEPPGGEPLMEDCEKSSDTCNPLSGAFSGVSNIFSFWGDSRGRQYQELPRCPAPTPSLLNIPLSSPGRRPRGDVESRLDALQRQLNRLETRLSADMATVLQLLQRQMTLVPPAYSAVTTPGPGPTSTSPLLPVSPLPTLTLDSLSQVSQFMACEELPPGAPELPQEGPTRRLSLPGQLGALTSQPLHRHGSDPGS
Sequence of Aurora kinase B (Q96GD4 whole entry): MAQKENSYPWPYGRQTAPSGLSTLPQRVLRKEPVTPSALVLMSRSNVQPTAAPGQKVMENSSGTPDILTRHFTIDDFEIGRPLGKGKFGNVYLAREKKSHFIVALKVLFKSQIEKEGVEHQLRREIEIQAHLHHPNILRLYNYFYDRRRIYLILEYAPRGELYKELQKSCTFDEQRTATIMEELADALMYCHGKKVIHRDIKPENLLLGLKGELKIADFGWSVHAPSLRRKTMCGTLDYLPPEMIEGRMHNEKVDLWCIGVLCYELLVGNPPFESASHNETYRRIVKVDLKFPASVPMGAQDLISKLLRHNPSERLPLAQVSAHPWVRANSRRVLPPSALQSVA

Row | Compound | IC50 [1] [nM] | IC50 [2] [nM] | Cmax/dose (Rattus norvegicus [3]) [nM] | IC50 [4] [nM] | MRT [5] [min] | bioavailability [6] [%] | Drug metabolism (Liver microsome [7]) | clearance [11] [mL/min/kg] | Drug metabolism (Liver microsome [12]) | IC50 (Aurora kinase A) [nM] | Drug metabolism (Liver microsome [14]) | Drug metabolism (Liver microsome [15]) | Drug metabolism (Liver microsome [16]) | Drug metabolism (Liver microsome [17]) | Vd [18] [L/kg] | other results
1 | C[C@@H](Oc1cc(-c2cnn(C(F)F)c2)cc2ncsc12)[C@H]1CNC(=O)O1 | 9 | 107 | 803 | 230 | 282 |  |  |  |  |  |  |  |  |  |  | 
2 | C[C@@H](Oc1cc(-c2cnn(C(F)F)c2)cc2nscc12)[C@H]1CNC(=O)O1 | 16 | 328 | 614 | 197 | 168 |  |  |  |  |  |  |  |  |  |  | 
3 | C[C@@H](Oc1cc(-c2cnn(C)c2)cc2nscc12)[C@H]1CNC(=O)O1 |  |  | 477 |  | 120 | 100 | metabolite_detected | 12 | metabolite_detected | ≤ 100 | metabolite_detected | metabolite_detected | metabolite_detected | metabolite_detected | 1.5 | 
4 | CN(C)c1ccc(-c2cc3ncccc3c(NCCCN)n2)cc1 |  |  |  |  |  |  | metabolite_detected |  | metabolite_detected |  | metabolite_detected | metabolite_detected | metabolite_detected | metabolite_detected |  | 
5 | NC(=O)c1nnc(N[C@@H]2CCCC[C@@H]2N)nc1Nc1cccc2cc[nH]c12 |  |  | 80 |  |  |  |  |  |  |  |  |  |  |  |  | Kp [30]: 100; Kp [31]: 100; Drug uptake (Blood): 41 ng/g; inhibition (INH) [32]: Not Active; Drug uptake (Liver): 9175 ng/g; Drug uptake (Kidney): 3866 ng/g; IC50 [29]: 28000 nM

Now from value to compound, other results behind:

Row | IC50 [1] [nM] | IC50 [2] [nM] | Cmax/dose (Rattus norvegicus [3]) [nM] | IC50 [4] [nM] | MRT [5] [min] | bioavailability [6] [%] | Drug metabolism (Liver microsome [7]) | clearance [11] [mL/min/kg] | Drug metabolism (Liver microsome [12]) | IC50 (Aurora kinase A) [nM] | Drug metabolism (Liver microsome [14]) | Drug metabolism (Liver microsome [15]) | Drug metabolism (Liver microsome [16]) | Drug metabolism (Liver microsome [17]) | Vd [18] [L/kg] | Compound | other results
6 | 57 | 340 | 263 | 1020 | 156 |  |  |  |  |  |  |  |  |  |  | C[C@@H](Oc1cc(-c2cnn(C(F)F)c2)cc2nscc12)[C@H]1CNC(=O)C1 | 
7 | 40 | 247 | 109 | 290 | 30 | 27 | metabolite_detected | 86 | metabolite_detected | 800 | metabolite_detected | metabolite_detected | metabolite_detected | metabolite_detected | 2.4 | C[C@@H](Oc1nc(-c2cnn(C)c2)cc2nscc12)[C@H]1CNC(=O)C1 | half-life [8]: 34 min; solubility [9]: > 1000 µM; AUC/dose (Rattus norvegicus [10]): 577 nM.hr/(mg/kg); fraction unbound [13]: 0.2
8 | 46 | 161 | 94 | 298 | 54 | 30 | metabolite_detected | 45 | metabolite_detected | 576 | metabolite_detected | metabolite_detected | metabolite_detected | metabolite_detected | 2.4 | C[C@@H](Oc1cc(-c2cnn(C)c2)cc2nscc12)[C@H]1CNC(=O)C1 | half-life [8]: 34 min; solubility [9]: > 1000 µM; AUC/dose (Rattus norvegicus [10]): 1056 nM.hr/(mg/kg); fraction unbound [13]: 0.2
9 | 5 | 132 | 178 | 517 | 24 | 35 | metabolite_detected | 53 | metabolite_detected | ≤ 100 | metabolite_detected | metabolite_detected | metabolite_detected | metabolite_detected | 1.2 | COc1ccc(-c2cc3ncsc3c(O[C@H](C)[C@H]3CNC(=O)C3)n2)cc1OC | AUC/dose (Rattus norvegicus [10]): 858 nM.hr/(mg/kg)
10 | 26 | 284 | 103 | 538 | 42 |  |  |  |  |  |  |  |  |  |  | C[C@@H](Oc1nc(-c2cnn(C)c2)cc2ncsc12)[C@H]1CNC(=O)C1 | 
11 | 33 | 89 |  | 186 |  |  |  |  |  |  |  |  |  |  |  | C[C@@H](Oc1cc(-c2cnn(C)c2)cc2ncsc12)[C@H]1CNC(=O)C1 | 
12 | 38 | 284 | 917 | 522 | 360 | 88 | metabolite_detected | 4 | metabolite_detected | 57 | metabolite_detected | metabolite_detected | metabolite_detected | metabolite_detected | 1.3 | C[C@@H](Oc1nc(-c2cnn(C(F)F)c2)cc2ncsc12)[C@H]1CNC(=O)O1 | inhibition in vivo at 3 mg/kg (Rattus norvegicus [19]): 78%; concentration at 24 h [20]: 40 nM; concentration at 4 h [21]: 1340 nM; inhibition in vivo at 3 mg/kg (Rattus norvegicus [22]): 60%; inhibition (Rattus norvegicus [23]): inactive; IC50 (Aurora kinase B): 110 nM; inhibition in vivo at 3 mg/kg (Rattus norvegicus [24]): 79%; Drug uptake (Blood): 1014 ng/g; concentration at 2 h [25]: 1930 nM; IC50 [26]: > 30000 nM; concentration at 8 h [27]: 827 nM; Activity (Salmonella typhimurium): Non-toxic; Drug uptake (Liver): 2134 ng/g; Drug uptake (Kidney): 1433 ng/g; Activity [28]: Toxic; IC50 [29]: > 30000 nM
